# Screening data: PubChem, several laboratories
# Rows were chosen to be rich in hits. Some 2.7% of all compounds tested hit in one or more screens of this group.
# Yeast life ext: extends the lifespan of yeast. S. cerevisiae growth with nicotinamide, OD615; deaD strain in restrictive glucose medium. inhibition of the nicotinamide effect, % at 10 µM. actives 0.68% (n = 130,000). AID 775;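 active means inhibition above a set limit, placed 3 SD over the median of all compounds, cut at about 26% in these data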;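 further: 0% = nicotinamide-treated wells and 100% = cells grown without nicotinamide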
#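 Test system: DeaD-strain S. cerevisiae / Buffer or medium: restrictive glucose medium / Also added: nicotinamide 1.5 mM / Doses: one concentration, 10 µM, DMSO 0.25% / Schedule: 48 h at 30 °C / Signal: OD615 measurement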
# RAM inhibit: blocks the yeast RAM network; S. cerevisiae dse1pr::URA3 reporter, 5-FOA growth OD615, 2 d; analog-sensitive cbk1-as2 kinase mutant strain; inhibition, % at 50 µM; actives 1.8% (n = 190,000); AID 868;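 active means inhibition above a set limit, 3 SD over mean compound inhibition, cut at about 8.4% in these data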;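 further: 0% = DMSO-only wells with no growth and 100% = 10 µM 1-NA-PP1 full growth; inhibition rescues growth on 5-FOA so higher OD means more RAM inhibition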
# BB579 growth dn: reduces growth of yeast BB579 in restrictive medium; S. cerevisiae BB579 growth, OD615, 48 h; inhibition, % at 10 µM; actives 0.51% (n = 140,000); AID 804;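 active means inhibition above a set limit, 3 SD over the mean compound inhibition, cut at about 44% in these data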
#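 Test system: S. cerevisiae DeaD strain BB579 yeast; Medium: restrictive CSMM-D medium; Compound: one dose, 10 µM compound with 0.25% DMSO; Incubation: 4 h cell preincubation, 48 h compound exposure, 30 °C humidified; Signal: OD at 615 nm; Benchmarks: amphotericin B at 10 µg/mL as positive control.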
# SDO1 yeast rescue: sdo1-depleted yeast growth rescue; S. cerevisiae sdo1-depleted JHY4D growth rescue, OD600 30 h; stronger effect = higher value; pdr5 snq2 efflux-pump mutant strain; z-score at 10 µM; actives 0.21% (n = 140,000); AID 817;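 active means z-score above 3 at both the 24 hr and the 30 hr optical density reads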;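 further: z-score against mean and SD of all compound wells on the same plate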
# The depositor's hits bear a star; x = not tested or not shown; [ ] = remark or other dose.
SMILES,Yeast life ext,RAM inhibit,BB579 growth dn,SDO1 yeast rescue
COc1ccc(CC(=O)Nc2c3c(nn2-c2cccc(Cl)c2)CS(=O)(=O)C3)cc1,0,9.2*,-37,0.27
COc1ccc(CCNC(=O)c2nnc(Cc3c(F)cccc3Cl)o2)cc1OC,4,3,-53,-0.67
COc1ccc2[nH]c(=O)c(CN(Cc3ccco3)Cc3nnnn3Cc3ccccc3)cc2c1,-7,9.7*,-28,-0.43
COc1ccc(CCNC(=O)C2CCN(S(=O)(=O)N3CCCCC3)CC2)cc1OC,-3,1,-17,-0.19
O=C(c1ccc2c(c1)N(Cc1ccccc1)C(=O)CS2)N1CCOCC1,-6,2,-12,0.27
Cc1ccc(S(=O)(=O)C(C#N)c2nc3ccccc3nc2N2CCCC2)cc1 (stereo not drawn),72*,2,-60,-0.76
O=C(NC(=S)Nc1ccccc1)c1ccc(-c2ccccc2)cc1,8,9.4*,-17,-1.4
N#Cc1ccc(-c2ccc(F)cc2)nc1Oc1ccc(Cl)c(Cl)c1,-20,3,-31,-0.54
Cc1ccc(N(CC(=O)Nc2ccc(F)cc2)S(=O)(=O)N2CCCC2)cc1,-4,1,-43,-0.74
COc1ccc(CN2C(=O)c3cccnc3C2Nc2ccc(C)cc2)cc1 (stereo not drawn),-17,2,-42,0.35
CCOC(=O)N1CCC(NC(=O)C2CCCN(C(=O)N3CCOc4ccccc43)C2)CC1 (stereo not drawn),-8,2,-34,0.6
CCOc1ccc(NC(=O)Nc2ccc3c(c2)N(C)C(=O)CS3)cc1,-5,11*,-40,-0.31
Cc1ccc(Sc2nnc(-c3ccccc3)cc2C#N)cc1,-8,6,-42,1.4
Cc1cc(C)c2cc(CNC3CCCC3)c(Cl)nc2c1,x,0,x,x
O=C1c2ccccc2C(Nc2ccc3c(c2)OCCO3)N1c1ccccn1 (stereo not drawn),36*,1,-15,-0.66
CC1CCCN(C(=S)Nc2ccc(Nc3ccccc3)cc2)C1 (stereo not drawn),x,9.3*,x,x
Cc1ccc(S(=O)(=O)NC(=O)CSc2nc3ccccc3s2)cc1,-18,2,-15,0.16
COC(=O)CSc1nnc2c3c4c(sc3nc(-n3nc(C)cc3C)n12)COC(C)(C)C4,-2,0,-16,-0.97
CCOc1cccc2sc(N(CCCN(C)C)C(=O)c3ccc(S(=O)(=O)N(C)c4ccccc4)cc3)nc12,x,-1,x,x
O=C(COc1ccc(Cl)cc1Cl)NCCSc1ccc(Cl)cc1,-25,9.0*,-39,-1.5
O=C(COC(=O)C1(c2ccc(F)cc2)CCCC1)Nc1ncc(C(F)(F)F)cc1Cl,2,7,-42,-0.6
CC1(C)Cc2ccccc2-c2nnc(SCC(=O)Nc3ccc4c(c3)OCO4)n21,81*,3,19,1.5
COC(=O)Cc1cc(=O)n2[nH]cnc2n1,-28,0,-5,-0.56
CCOC(=O)c1cc(-c2ccccc2)sc1NC(=O)CSc1nncs1,-2,7,-13,-0.66
CCOC(=O)C1=C(O)/C(=C/c2ccc(OCC(=O)O)c(OCC)c2)SC1=Nc1ccc(OC)cc1,6,9.4*,-34,-0.34
SMILES,Yeast life ext,RAM inhibit,BB579 growth dn,SDO1 yeast rescue
C=CCn1c(SC)nc2sc3c(c2c1=O)CCc1ccccc1-3,-5,9.0*,-37,-0.15
COc1cccc(-c2ccc(C#N)c(OC(=O)c3ccc(Cl)cc3)n2)c1,-1,0,-33,-0.7
O=C(C1=C[C@H](c2csc3ccccc23)C[C@H](OCCCCO)O1)N1CCN(Cc2ccccc2)CC1,x,4,x,x
CN(Cc1ccccc1)C(=O)COC(=O)c1cncc(Br)c1,x,-1,x,x
O=C(c1cccs1)n1nc(-c2ccccc2)nc1NCc1ccc(F)cc1,7,8.6*,5,-0.97
COc1ccc2cc(CCNC(=O)c3cccc([N+](=O)[O-])c3)c(=O)[nH]c2c1,x,1,x,x
CCn1cc(/C=N/NC(=O)c2ccc(C#N)cc2F)c2ccccc21,-25,0,5,0.9
Clc1ccc(Cl)c(-c2nn3c(COc4ccccc4)nnc3s2)c1,-6,5,21,-1.9
CCCc1cc(=O)oc2cc(OCc3cccc(OC)c3)c(Cl)cc12,2,11*,-4,-0.26
Cc1ccc(C(=O)NCCSc2ccc(Cl)cc2)cc1S(=O)(=O)Nc1ccccc1,-5,10*,-37,-0.28
CCOc1ccc(NS(=O)(=O)c2ccc(NS(=O)(=O)c3ccc(SC)cc3)cc2)cc1,7,8.9*,-70,0.41
O=C(Nc1ccccc1Sc1ccccc1)c1ccccc1,-9,1,-15,-0.8
O=C(O)C(Cc1ccccc1)N1C(=O)/C(=C/c2ccccc2)SC1=S (stereo not drawn),33*,5,-36,0.23
N#Cc1c(NC(=O)CCN2C(=O)c3ccccc3C2=O)oc(-c2ccccc2)c1-c1ccccc1,0,9.5*,-20,0.91
